Data: ChEMBL document CHEMBL1156469 (2007)
Activity calls are given as the source filed them. The rule behind the calls is not given here.

Tests used:
[1] = tested on: Osteoblast; experiment: Effect on bone morphogenetic protein 8b gene expression in rat primary osteoblast cells assessed as expression ratio of treated to untreated control by microarray analysis; assay type: functional
[2] = tested on: MCF7; experiment: Reduction in anchorage-independent colony formation of human MCF7 cells at 1 uM by soft agar colony forming assay; assay type: functional, cell-based
Outline: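 Seeded in 0.35% noble agar in DMEM/10% FBS over a 0.7% agar bed. Colonies of at least 50 μm counted after 3 weeks under a dissecting microscope, six replicates per treatment. Three separate experiments.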

[3] = molecular target: Proto-oncogene tyrosine-protein kinase Src (Mus musculus) (UniProt P05480); experiment: Reversal of increase in Src kinase phosphorylation in mouse MC3T3-E1 cells at 1 uM in presence of PP2; assay type: cell-based
Outline: (§1)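 Src phosphorylation, ERα nuclear translocation and BMP-2 protein analysed by Western blot with ECL detection. Three independent experiments.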

[4] = tested on: MC3T3-E1; experiment: Increase in BMP2 expression in mouse MC3T3-E1 cells expressing pBMP2 mutant at 1 uM after 4 hrs by luciferase method relative to control; assay type: functional, cell-based
Outline: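 MC3T3-E1 cells transfected with BMP-2 promoter–luciferase constructs (full promoter or deletions), treated with 1 μm or vehicle for 4 h; Dual-Luciferase assay; means ± S.D.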

[5] = molecular target: Forkhead box protein O3 (Homo sapiens) (UniProt O43524); experiment: Reversal of induction of FOXO3a activity in human MDA-MB-231 cells transfected with constitutively activated Akt mutant; assay type: cell-based
[6] = molecular target: T1, Estrogen receptor (Mus musculus) (UniProt P19785); experiment: Reversal of increase in DNA-binding activity of ERalpha in nuclear extracts of mouse MC3T3-E1 cells by electrophoretic mobility shift assays in presence of PP2; assay type: cell-based
T1 sequence (whole entry): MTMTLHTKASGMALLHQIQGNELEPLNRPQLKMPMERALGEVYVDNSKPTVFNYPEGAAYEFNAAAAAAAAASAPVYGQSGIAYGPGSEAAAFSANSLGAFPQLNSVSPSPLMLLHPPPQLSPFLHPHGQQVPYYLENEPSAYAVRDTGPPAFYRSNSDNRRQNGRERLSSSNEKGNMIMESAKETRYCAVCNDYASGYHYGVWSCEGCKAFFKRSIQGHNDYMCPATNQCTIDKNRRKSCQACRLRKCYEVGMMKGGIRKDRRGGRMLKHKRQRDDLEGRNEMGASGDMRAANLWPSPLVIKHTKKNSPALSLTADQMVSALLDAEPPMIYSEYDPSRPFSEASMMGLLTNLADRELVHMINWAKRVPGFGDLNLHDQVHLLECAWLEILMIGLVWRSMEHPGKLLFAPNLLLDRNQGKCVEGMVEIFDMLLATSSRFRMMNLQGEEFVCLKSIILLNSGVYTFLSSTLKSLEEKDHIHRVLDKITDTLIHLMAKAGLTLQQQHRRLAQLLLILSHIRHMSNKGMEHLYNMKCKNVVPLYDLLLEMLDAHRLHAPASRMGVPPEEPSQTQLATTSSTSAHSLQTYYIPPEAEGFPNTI
Outline: (§2)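 Nuclear extracts of MC3T3-E1 cells. ER-binding probe [α-32P]dCTP end-labeled, 20-min binding at room temperature, 5-fold unlabeled competitor where used. Complexes resolved on 5% nondenaturing PAGE in Tris-borate-EDTA pH 8.3, then autoradiography.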

[7] = tested on: T47D; experiment: Antiproliferative activity against human T47D cells at 1 uM by flow cytometry; assay type: functional, cell-based
Outline: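 Proliferation was measured by DNA flow cytometry. Incubations were run in triplicate across three separate experiments, and values are means ± S.D.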

[8] = molecular target: T1, Estrogen receptor (Mus musculus); experiment: Reversal of increase in DNA-binding activity of ERalpha in nuclear extracts of mouse MC3T3-E1 cells by electrophoretic mobility shift assays in presence of short interfering ER alpha-RNA; assay type: cell-based; outline: as §2
[9] = tested on: Osteoblast; experiment: Effect on vascular cell adhesion molecule 1 gene expression in rat primary osteoblast cells assessed as expression ratio of treated to untreated control by microarray analysis; assay type: functional
Outline: (§3)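 GEArray Q series Mouse Osteogenesis cDNA array profiling osteogenic-differentiation genes in treated versus vehicle-treated primary osteoblasts.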

[10] = Reversal of induction in nuclear translocation of ERalpha in mouse MC3T3-E1 cells transfected with dominant-negative mutant Src expression vector at 1 uM; assay type: functional, cell-based; outline: as §1
[11] = tested on: Osteoblast; experiment: Effect on procollagen 18alpha 1 gene expression in rat primary osteoblast cells assessed as expression ratio of treated to untreated control by microarray analysis; assay type: functional
Outline: (§4)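 Resveratrol-treated and vehicle-treated primary osteoblasts were profiled on a mouse osteogenesis-focused cDNA array (GEArray Q series) built to track gene expression during osteogenic differentiation. Each gene's signal in treated cells was expressed as a ratio to untreated control.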

[12] = tested on: Osteoblast; experiment: Effect on twist gene homolog 1 gene expression in rat primary osteoblast cells assessed as expression ratio of treated to untreated control by microarray analysis; assay type: functional; outline: as §3
[13] = tested on: MC3T3-E1; experiment: Induction of ER association with BMP2 promoter in mouse MC3T3-E1 cells at 1 uM by ChiP assay; assay type: functional, cell-based
Outline: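 MC3T3-E1 cells ± 1 μm, formaldehyde-fixed; ChIP with transcription factor antibodies and protein G magnetic beads; BMP-2 promoter quantified by real-time PCR (45 cycles); ratio of IP to input Ct values.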

[14] = tested on: MC3T3-E1; experiment: Reversal of induction in ER.DNA complex in mouse MC3T3-E1 cells at 1 uM by RT-PCR in presence of tamoxifen; assay type: functional, cell-based
Outline: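 BMP-2 promoter quantified by real-time PCR (45 cycles, 61 °C anneal), reported as IP-to-input Ct ratio. DN-Src by 3 μg vector, PP2 at 10 μM; ICI182780 and tamoxifen at indicated concentrations.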

[15] = tested on: Osteoblast; experiment: Effect on bone morphogenetic protein 1 gene expression in rat primary osteoblast cells assessed as expression ratio of treated to untreated control by microarray analysis; assay type: functional
[16] = tested on: Osteoblast; experiment: Effect on ubiquitin-conjugating enzyme E2D 3 gene expression in rat primary osteoblast cells assessed as expression ratio of treated to untreated control by microarray analysis; assay type: functional; outline: as §3
[17] = molecular target: Alkaline phosphatase (Rattus norvegicus) (UniProt Q9JKS8); experiment: Inhibition of induction of ALP activity in rat primary osteoblast cells at 1 uM after 48 hrs in presence of noggin; assay type: cell-based
[18] = tested on: Osteoblast; experiment: Effect on ornithine decarboxylase gene expression in rat primary osteoblast cells assessed as expression ratio of treated to untreated control by microarray analysis; assay type: functional; outline: as §4
[19] = tested on: MDA-MB-231; experiment: Induction of FOXO3a nuclear accumulation in human MDA-MB-231 cells FOXO3a-specific small interfering RNA xenografted in nude mice at 10 mg/kg for 2 days; assay type: functional, organism-based; design: dose 10 mg/kg
[20] = tested on: Osteoblast; experiment: Increase in proliferation of rat primary osteoblast cells at 0.1 to 10 uM after 24 hr by flow cytometry; assay type: functional, cell-based
[21] = tested on: Osteoblast; experiment: Effect on matrix metalloprotease 13 gene expression in rat primary osteoblast cells assessed as expression ratio of treated to untreated control by microarray analysis; assay type: functional; outline: as §4
[22] = tested on: MC3T3-E1; experiment: Inhibition of antiapoptotic activity in mouse MC3T3-E1 cells at 1 uM after 48 hrs in presence of noggin; assay type: functional, cell-based
[23] = tested on: MDA-MB-231; experiment: Decrease in Akt activation in human MDA-MB-231 cells expressing FOXO3a-specific small interfering RNA xenografted in nude mice at 10 mg/kg for 2 days; assay type: functional, organism-based; design: dose 10 mg/kg
Outline: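 MDA-MB-231 cells were cotransfected with FOXO3a siRNA (pSuper) and pcDNA3 at a 10:1 ratio. Stable pools were selected in 800 μg/ml G418 for 4 weeks, and control siRNA pools were made the same way. […] Akt phosphorylation was then assessed in the primary tumors.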

Chain of Proto-oncogene tyrosine-protein kinase Src (Mus musculus) (P05480 2-535 limits assumed): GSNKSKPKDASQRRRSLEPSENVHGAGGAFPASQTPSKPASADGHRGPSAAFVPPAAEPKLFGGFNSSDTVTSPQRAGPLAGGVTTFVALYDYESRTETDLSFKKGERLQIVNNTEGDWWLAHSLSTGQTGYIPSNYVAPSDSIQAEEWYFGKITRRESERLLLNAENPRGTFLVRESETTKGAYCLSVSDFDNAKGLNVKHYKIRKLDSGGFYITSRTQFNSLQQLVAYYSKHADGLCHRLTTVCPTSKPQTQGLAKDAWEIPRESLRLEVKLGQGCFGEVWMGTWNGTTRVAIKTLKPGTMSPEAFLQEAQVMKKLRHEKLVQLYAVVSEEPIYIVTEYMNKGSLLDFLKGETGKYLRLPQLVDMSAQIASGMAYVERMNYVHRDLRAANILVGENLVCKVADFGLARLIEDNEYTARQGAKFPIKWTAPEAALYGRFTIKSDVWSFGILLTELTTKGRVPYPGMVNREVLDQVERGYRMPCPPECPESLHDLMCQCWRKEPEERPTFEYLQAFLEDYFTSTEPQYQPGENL
Chain of Alkaline phosphatase (Rattus norvegicus) (Q9JKS8 as listed by the source): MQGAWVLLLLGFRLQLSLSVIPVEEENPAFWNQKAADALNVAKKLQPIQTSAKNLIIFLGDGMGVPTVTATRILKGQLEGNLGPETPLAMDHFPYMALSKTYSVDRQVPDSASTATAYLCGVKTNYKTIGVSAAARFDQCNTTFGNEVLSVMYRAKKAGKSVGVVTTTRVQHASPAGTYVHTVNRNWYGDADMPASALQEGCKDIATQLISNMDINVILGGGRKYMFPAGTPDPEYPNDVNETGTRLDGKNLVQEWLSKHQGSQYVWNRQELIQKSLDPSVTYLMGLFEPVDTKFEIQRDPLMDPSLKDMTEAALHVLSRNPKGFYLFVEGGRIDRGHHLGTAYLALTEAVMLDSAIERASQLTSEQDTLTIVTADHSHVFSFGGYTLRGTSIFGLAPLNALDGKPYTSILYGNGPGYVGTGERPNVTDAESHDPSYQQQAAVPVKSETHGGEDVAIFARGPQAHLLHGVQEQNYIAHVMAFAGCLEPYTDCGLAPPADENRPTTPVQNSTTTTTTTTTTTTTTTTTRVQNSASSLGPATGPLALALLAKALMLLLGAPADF
Chain of Forkhead box protein O3 (Homo sapiens) (O43524 whole entry): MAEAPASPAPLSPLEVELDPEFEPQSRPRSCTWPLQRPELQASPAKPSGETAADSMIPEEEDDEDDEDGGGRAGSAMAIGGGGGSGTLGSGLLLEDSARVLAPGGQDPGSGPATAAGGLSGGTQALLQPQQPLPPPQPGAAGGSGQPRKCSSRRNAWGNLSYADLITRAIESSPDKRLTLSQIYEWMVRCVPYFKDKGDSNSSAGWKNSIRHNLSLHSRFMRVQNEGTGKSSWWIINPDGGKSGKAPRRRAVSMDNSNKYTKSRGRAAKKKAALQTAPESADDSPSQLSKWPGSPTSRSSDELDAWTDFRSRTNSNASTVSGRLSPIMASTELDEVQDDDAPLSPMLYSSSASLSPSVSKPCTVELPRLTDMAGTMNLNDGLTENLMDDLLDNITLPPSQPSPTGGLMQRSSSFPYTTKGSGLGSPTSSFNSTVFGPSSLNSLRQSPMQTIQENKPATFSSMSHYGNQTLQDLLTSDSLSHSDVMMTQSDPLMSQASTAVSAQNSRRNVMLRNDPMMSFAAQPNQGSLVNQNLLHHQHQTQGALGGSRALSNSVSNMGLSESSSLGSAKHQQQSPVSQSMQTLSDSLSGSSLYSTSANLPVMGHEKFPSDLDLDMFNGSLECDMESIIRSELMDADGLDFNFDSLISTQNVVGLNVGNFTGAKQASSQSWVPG

- Activity [3]: Active
- Activity [5]: Active
- Activity [6]: Active
- Activity [8]: Active
- Activity [17]: Active
SMILES: Oc1ccc(/C=C/c2cc(O)cc(O)c2)cc1 [RESVERATROL]
- Ratio [1]: 1.82
- Activity [2]: Active
- Activity [4]: Active
- Activity [7]: Active
- Ratio [9]: 0.46
- Activity [10]: Active
- Ratio [11]: 3.16
- Ratio [12]: 3.77
- Activity [13]: Active
- Activity [14]: Dose-dependent effect
- Ratio [15]: 1.5
- Ratio [16]: 3.73
- Ratio [18]: 2.79
- Activity [19]: Active
- Activity [20]: Active
- Ratio [21]: 0.64
- Activity [22]: Active
- Activity [23]: Active
